Screening data: PubChem BioAssay, The Scripps Research Institute Molecular Screening Center
OX1R antag-1: human HCRTR1 antagonism; CHO/OX1R cells, Fluo-8 calcium fluorescence, orexin A; O43613; inhibition, % at 5 µM; 330,000 tested, 0.43% active; AID 434989;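 active means inhibition above its plate's threshold, mean inhibition of all tested compounds on the plate plus 3 SD, cut at about 37% in these data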;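 further: 0% = orexin A challenge wells and 100% = SB-334867-A antagonist wells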
Target sequence (O43613 whole entry, looked up): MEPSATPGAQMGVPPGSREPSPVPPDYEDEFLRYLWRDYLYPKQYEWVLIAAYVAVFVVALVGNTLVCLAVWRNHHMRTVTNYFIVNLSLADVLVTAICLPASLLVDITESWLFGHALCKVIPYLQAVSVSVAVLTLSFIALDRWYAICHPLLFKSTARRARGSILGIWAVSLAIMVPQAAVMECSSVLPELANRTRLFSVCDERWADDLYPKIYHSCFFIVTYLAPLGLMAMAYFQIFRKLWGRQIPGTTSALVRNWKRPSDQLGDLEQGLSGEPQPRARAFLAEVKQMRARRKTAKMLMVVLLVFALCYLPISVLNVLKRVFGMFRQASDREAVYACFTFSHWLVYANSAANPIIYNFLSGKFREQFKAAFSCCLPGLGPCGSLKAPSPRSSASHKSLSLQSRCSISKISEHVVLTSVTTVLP
TAAR1 ag: human TAAR1 agonism; Q96RJ0; CHO RD-HGA16 TAAR1, Fluo-8 calcium fluorescence; vehicle wells 0%, saturating PEA agonist 100%; activation, % at 3 µM; 360,000 tested, 0.99% active; AID 624467;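 active means activation above the mean activation of all test compounds in the run plus 3 SD, cut at about 38% in these data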
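Test system: RD-HGA16 (CHO) cells co-expressing Gα16 and hTAAR1 | Doses: Single dose, 3 µM | Schedule: 17-24 h seeding, 75 min 37 °C dye, 30 min RT | Evaluation: % activation from peak over basal fluorescence ratio, DMSO-to-PEA scaled | Technique: Kinetic Fluo-8 calcium fluorescence | Benchmarks: Low control DMSO, high control PEA (EC100)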
TAAR1 antagonist: human TAAR1 antagonism; Q96RJ0; CHO RD-HGA16 TAAR1, Fluo-8 calcium fluorescence, antagonist; inhibition, % at 3 µM; 360,000 tested, 1.5% active; AID 624466;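 active means inhibition above a per-plate cutoff, the mean inhibition of test compounds on that plate plus 3 SD, cut at about 49% in these data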;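 further: 0% = DMSO plus EC80 beta-PEA response and 100% = DMSO alone without agonist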
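Test system: CHO RD-HGA16 cells bearing hTAAR1 | Reagent: β-PEA, EC80 | Compound dosing: 3 µM, single point | Schedule: Dye loading 75 min at 37 °C, then 30 min room temperature | Signal: Calcium fluorescence with Fluo-8 | Evaluation: Percent inhibition of PEA-evoked calcium signal, max/basal emission ratio | Control set: DMSO-only wells and EC80 β-PEA-stimulated wells | Repeats: Singlicate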
CHO parental Ca: signal in parental CHO cells, OX1R antagonist counter-screen. 330,000 tested, 0.63% active. inhibition, % at 5.6 µM. AID 463079. parental CHO-K1, ATP-induced calcium, Fluo-8 fluorescence;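 active means inhibition above that plate's mean sample inhibition plus 3 SD, cut at about 26% in these data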;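 further: 0% = ATP-challenged DMSO wells and 100% = DMSO wells without ATP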
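Test system: parental CHO cells; detection: calcium-sensitive Fluo-8 fluorescence; evaluation: percent inhibition of calcium signal; also added: ATP as calcium-mobilizing challenge; repeats: one well per compound; control set: ATP-challenged DMSO wells low, unchallenged DMSO wells high; compound: single nominal dose of 5.6 µM per compound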
OX1R antag-2: blocks the human orexin 1 receptor. O43613. OX1R-expressing cells, FRET antagonist read-out. inhibition, % at 6.6 µM. 330,000 tested, 1.8% active. AID 485270; in the data active means inhibition mostly above about 38%, no sharp cut-off; inactive means mostly below about 40%;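 further: 0% = agonist challenge alone and 100% = reference antagonist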
Numbers without * were called inactive; / = no result given. The list is not random: actives were taken first. Their share in the collection is about 3.9%.

SMILES	OX1R antag-1	TAAR1 ag	TAAR1 antagonist	CHO parental Ca	OX1R antag-2
CC(C)(C)OC(=O)N1CCCC(C(=O)Nc2cccc(C(=O)NCCCc3ccccc3)c2)C1 (stereo not given)	/	10	49*	/	/
COc1ccccc1N1CCN(C(=O)c2cc3ccccc3[nH]2)CC1	-18	8	53*	-12	2
CC1C(=O)N(Cc2cn(Cc3ccco3)nn2)CCS(=O)(=O)N1Cc1ccc(-c2ccc(Cl)cc2)cc1 (stereo not given)	/	0	14	/	/
COc1ccc(CCN2C(=S)N(C)C(=O)C2CC(=O)Nc2ccc(OC)cc2)cc1 (stereo not given)	-2	13	26	-11	6
CC1=Nc2ccccc2/C1=C/c1nc(-c2ccc(C)s2)oc1O	68*	38*	54*	43*	16
O=C1C(Cl)=C(NCC2CCCO2)C(=O)N1c1cccc(Cl)c1Cl (stereo not given)	-17	6	22	-1	24
O=C1c2cccc3cccc(c23)C(=O)N1Cc1ccccn1	/	0	4	/	/
O=c1[nH]cnc2nn(C3OC(CO)C(O)C3O)nc12 (stereo not given)	/	2	-36	/	/
COC(=O)[C@]12C[C@H](CC(=O)N3CCN(C(=O)c4ccco4)CC3)C(=O)N(Cc3ccccc3)C1=C[C@H](C1CCCC1)O[C@@H]2C	/	-1	-17	/	/
Cc1c(Br)c([N+](=O)[O-])nn1C(C)C(=O)N1CCc2ccccc2C1 (stereo not given)	-10	40*	4	-13	29
CN(C)CCOc1ccc(-c2c(-c3ccsc3)sc3ccccc23)cc1	48	24	29	27	-5
CC1CCCCC1NC(=S)Nc1ccc(SC(F)F)cc1 (stereo not given)	40*	7	41	32	63
CC1=NN(c2ccccc2)C(=O)/C1=C/C=C/C=C/N(C)C	9	8	6	2	73*
CCCCCC(=O)N1C[C@@H](O)[C@H](n2cc(-c3ccc(F)cc3)nn2)C[C@@H]1c1ccccc1	/	0	-20	/	/
COc1ccc(Br)cc1CNC(=O)c1ccc2c(c1)N(C)CCS2	-24	-1	-2	-17	57*
CC1(C(=O)NCCOc2ccccc2Cl)CC1(Cl)Cl (stereo not given)	-4	0	-26	0	2
Cc1ccc(S(=O)(=O)NCCC(=O)N2CCN(c3cccc(Cl)c3)CC2)cc1C	-13	5	-17	-16	35
Cc1nc(NC(=O)c2ccccc2)sc1-c1csc(NCc2ccco2)n1	4	/	/	-5	53*
Cc1ccc(N(C(=O)CNC(=O)c2ccco2)C(C(=O)NCC2CCCO2)c2ccccc2)cc1 (stereo not given)	-25	9	9	-23	14
CSc1cccc(NC(=O)C2CCN(S(=O)(=O)c3ccc(F)cc3)CC2)c1	10	18	43	0	11
Cc1[nH][nH]c(=O)c1N=Nc1ccc(S(N)(=O)=O)cc1	0	0	-35	-8	41*
O=C(OCCOc1ccc(F)cc1)c1ccc(S(=O)(=O)N2CCCC2)cc1	-2	4	30	-5	11
O=C1NC(=O)/C(=C/c2cccc3ccccc23)S1	-23	2	0	-3	30*
Cc1ccc(C(=O)NCC(c2ccco2)N2CCc3ccccc3C2)cc1 (stereo not given)	-15	40*	-11	-8	23
O=C(CNC(=O)c1cc(Cl)cc([N+](=O)[O-])c1)NC1CC1	0	0	10	-5	48*
SMILES	OX1R antag-1	TAAR1 ag	TAAR1 antagonist	CHO parental Ca	OX1R antag-2
COc1cccc(CN(C)C(=O)c2cccc(S(=O)(=O)N3CCN(c4ccccc4)CC3)c2)c1OC	/	7	11	/	/
CCOC(=O)N1CCN(CC(O)COc2c(C)cccc2C)CC1 (stereo not given)	15	1	-16	-4	4
C=C(C)COc1ccc(-c2[nH]ncc2-c2ccc(OC)c(OC)c2)c(O)c1	16	2	50*	1	24
CSc1ccc(Cl)c(C(=O)NCCOc2cc(C(C)C)ccc2C)c1	-22	5	49*	-1	20
O=C1CCCC2=C1[C@@]1(O[C@H]3C=CC=CN23)C(=O)N(c2ccccc2)c2ccccc21	/	1	-21	/	/
c1cc2c(cc1C1CCCCC1)c1c3n2CCCNC3CCC1 (stereo not given)	22	43*	35	14	3
O=C(Cn1cc(C(F)(F)F)cc(Cl)c1=O)NC1CCS(=O)(=O)C1 (stereo not given)	0	0	-8	0	4
FC(F)(F)c1ccncc1-c1nnnn1-c1ccc(Cl)cc1	-4	3	-11	-8	14
